In assay [1] the test system is Pichia kudriavzevii. The assay is described as follows: Antimicrobial activity against Candida krusei LMR 39-14 infected in immunosuppressed CF-1 mouse assessed as decrease in kidney bacterial burden at 1 mg/kg, ip administered once daily for 5 days measured after 5 days (Rvb= 6.66). The class given is functional. The note with it: route intraperitoneal. A digest of the protocol:
(§1)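 C. krusei clinical bloodstream isolate given IV by tail vein at 1.3×10^7 to 1.5×10^7 CFU/mouse, with inoculum confirmed by plating. Mice immunosuppressed with 5-FU 200 mg/kg i.p. 3 days before and dexamethasone 4 mg/kg s.c. on the day of infection. Treatment i.p. q24h for 5 days. Five mice/group killed day 5 or day 10. Both kidneys homogenized and plated on Sabouraud agar for 48 h; log10 CFU/g; detection limit 40 CFU/g; ANOVA; duplicate runs pooled.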

For assay [2], the system named is Pichia kudriavzevii. The assay is described as follows: Antimicrobial activity against Candida krusei LMR 39-14 infected in immunosuppressed CF-1 mouse assessed as increased survival of mouse at 1 mg/kg, ip administered once daily for 5 days relative to control. More on the design: dose 1 mg/kg. The class given is functional, organism-based. A digest of the protocol:
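Immunosuppression used 5-FU 200 mg/kg i.p. on day −3 and dexamethasone 4 mg/kg s.c. on day 0. C. krusei bloodstream isolate was given IV via tail vein at 1.3×10^7 to 1.5×10^7 CFU. Drug i.p. q24h for 5 days, saline placebo. Fifteen mice/group per run followed for survival; experiment in duplicate, pooled. Kaplan-Meier estimates compared by log-rank test.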

Assay [3] concerns Pichia kudriavzevii. Put plainly: Antimicrobial activity against Candida krusei LMR 39-14 infected in immunosuppressed CF-1 mouse assessed as serum 1,3-beta-D-glucan level at 1 mg/kg, ip administered once daily for 5 days measured after 10 days (Rvb= 5.22). To be noted: route intraperitoneal. The class given is functional.
In assay [4] the test system is Pichia kudriavzevii. Put plainly: Antimicrobial activity against Candida krusei LMR 39-14 infected in immunosuppressed CF-1 mouse assessed as serum 1,3-beta-D-glucan level at 1 mg/kg, ip administered once daily for 5 days measured after 5 days (Rvb= 6.66). The class given is functional. The note with it: route intraperitoneal.
Assay [5] deals with Pichia kudriavzevii. The assay is described as follows: Antimicrobial activity against Candida krusei LMR 39-14 infected in immunosuppressed CF-1 mouse assessed as decrease in kidney bacterial burden at 1 mg/kg, ip administered once daily for 5 days measured after 10 days (Rvb= 5.22). To be noted: route intraperitoneal. The assay is classed as functional. A digest of the protocol: as §1

Assay [6] relates to Pichia kudriavzevii. Put plainly: Antimicrobial activity against Candida krusei LMR 39-14 infected in immunosuppressed CF-1 mouse assessed as increased survival of mouse at 10 mg/kg, ip administered once daily for 5 days relative to control. The class given is functional, organism-based. More on the design: dose 10 mg/kg. A digest of the protocol:
(§2)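 Same immunosuppressed CF-1 model: 5-FU 200 mg/kg i.p. on day −3, dexamethasone 4 mg/kg s.c. on day 0, i.v. tail inoculation of 1.3×10^7 to 1.5×10^7 CFU. Treatment i.p. q24h for 5 days with saline placebo. Fifteen mice per group observed for survival; run in duplicate with data pooled; Kaplan-Meier estimates compared by log-rank test.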

The subject of assay [7] is Pichia kudriavzevii. The assay is described as follows: Antimicrobial activity against Candida krusei LMR 39-14 infected in immunosuppressed CF-1 mouse assessed as serum 1,3-beta-D-glucan level at 10 mg/kg, ip administered once daily for 5 days measured after 10 days (Rvb= 5.22). The class given is functional. To be noted: route intraperitoneal. Put shortly:
(§3)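 Serum (1,3)-β-D-glucan in immunosuppressed CF-1 mice (5-FU 200 mg/kg i.p. day −3, dexamethasone 4 mg/kg s.c. day 0) infected i.v. with 1.3×10^7 to 1.5×10^7 CFU. Mice dosed i.p. q24h for 5 days with saline placebo. Blood taken from five mice per group on day 5 or 10 post-inoculation and assayed with the Fungitell kit (threshold 31 pg/ml). Groups compared by Kruskal-Wallis; duplicate runs pooled.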

In assay [8] the test system is Pichia kudriavzevii. The assay is described as follows: Antimicrobial activity against Candida krusei LMR 39-14 infected in immunosuppressed CF-1 mouse assessed as serum 1,3-beta-D-glucan level at 10 mg/kg, ip administered once daily for 5 days measured after 5 days (Rvb= 6.66). The class given is functional. To be noted: route intraperitoneal. Put shortly:
as §3

The test system of assay [9] is Pichia kudriavzevii. Put plainly: Antimicrobial activity against Candida krusei LMR 39-14 infected in immunosuppressed CF-1 mouse assessed as increased survival of mouse at 20 mg/kg, ip administered once daily for 5 days relative to control. The assay is classed as functional, organism-based. Also on record: dose 20 mg/kg. A digest of the protocol:
as §2

For assay [10], the system named is Pichia kudriavzevii. Put plainly: Antimicrobial activity against Candida krusei LMR 39-14 by M27-A3 microdilution method. The class given is functional. (Dilution methods test growth across graded concentrations, often in twofold steps.)
The subject of assay [11] is Pichia kudriavzevii. The assay is described as follows: Antimicrobial activity against Candida krusei LMR 39-14 infected in immunosuppressed CF-1 mouse assessed as serum 1,3-beta-D-glucan level at 20 mg/kg, ip administered once daily for 5 days measured after 5 days (Rvb= 5.22). The assay is classed as functional. The note with it: route intraperitoneal. A digest of the protocol: as §3

The test system of assay [12] is Pichia kudriavzevii. The assay is described as follows: Antimicrobial activity against Candida krusei LMR 39-14 infected in immunosuppressed CF-1 mouse assessed as decrease in kidney bacterial burden at 10 mg/kg, ip administered once daily for 5 days measured after 5 days (Rvb= 6.66). To be noted: route intraperitoneal. The assay is classed as functional.
Assay [13] relates to Pichia kudriavzevii. The assay is described as follows: Antimicrobial activity against Candida krusei LMR 39-14 infected in immunosuppressed CF-1 mouse assessed as decrease in kidney bacterial burden at 20 mg/kg, ip administered once daily for 5 days measured after 5 days (Rvb= 5.22). The assay is classed as functional. To be noted: route intraperitoneal.
For assay [14], the system named is Pichia kudriavzevii. The assay is described as follows: Antimicrobial activity against Candida krusei by […]. The class given is functional. In general terms: A growth-free zone around the sample is the usual read-out of agar diffusion tests.
The test system of assay [15] is Pichia kudriavzevii. The assay is described as follows: Antimicrobial activity against Candida krusei LMR 39-14 infected in immunosuppressed CF-1 mouse assessed as serum 1,3-beta-D-glucan level at 20 mg/kg, ip administered once daily for 5 days measured after 10 days (Rvb= 5.22). The class given is functional. The note with it: route intraperitoneal. A digest of the protocol:
as §3

Assay [16] has as its system Pichia kudriavzevii. The assay is described as follows: Antimicrobial activity against Candida krusei LMR 39-14 infected in immunosuppressed CF-1 mouse assessed as decrease in kidney bacterial burden at 20 mg/kg, ip administered once daily for 5 days measured after 10 days (Rvb= 5.22). The assay is classed as functional. The note with it: route intraperitoneal.
For assay [17], the system named is Pichia kudriavzevii. Put plainly: Antimicrobial activity against Candida krusei LMR 39-14 infected in immunosuppressed CF-1 mouse assessed as decrease in kidney bacterial burden at 10 mg/kg, ip administered once daily for 5 days measured after 10 days (Rvb= 5.22). The assay is classed as functional. The note with it: route intraperitoneal.
Assay [18] relates to Pichia kudriavzevii. The assay is described as follows: Antimicrobial activity against Candida krusei LMR 39-14 infected in immunosuppressed CF-1 mouse assessed as decrease in kidney bacterial burden at 40 mg/kg, ip administered once daily for 5 days measured after 5 days (Rvb= 6.66). The assay is classed as functional. The note with it: route intraperitoneal.
The test system of assay [19] is Pichia kudriavzevii. The assay is described as follows: Antimicrobial activity against Candida krusei LMR 39-14 infected in immunosuppressed CF-1 mouse assessed as decrease in kidney […] burden at 40 mg/kg, ip administered once daily for 5 days measured after 10 days (Rvb= 5.22). The class given is functional. To be noted: route intraperitoneal.
Assay [20] deals with Pichia kudriavzevii. The assay is described as follows: Antimicrobial activity against Candida krusei LMR 39-14 infected in immunosuppressed CF-1 mouse assessed as increased survival of mouse at 40 mg/kg, ip administered once daily for 5 days relative to control. The assay is classed as functional, organism-based. More on the design: dose 40 mg/kg. Put shortly: as §2
The subject of assay [21] is Pichia kudriavzevii. Put plainly: Antimicrobial activity against Candida krusei LMR 39-14 infected in immunosuppressed CF-1 mouse assessed as serum 1,3-beta-D-glucan level at 40 mg/kg, ip administered once daily for 5 days measured after 10 days (Rvb= 5.22). The class given is functional. The note with it: route intraperitoneal. A digest of the protocol: as §3
The test system of assay [22] is Pichia kudriavzevii. The assay is described as follows: Antimicrobial activity against Candida krusei LMR 39-14 infected in immunosuppressed CF-1 mouse assessed as serum 1,3-beta-D-glucan level at 40 mg/kg, ip administered once daily for 5 days measured after 5 days (Rvb= 6.66). The assay is classed as functional. The note with it: route intraperitoneal. A digest of the protocol:
as §3

In brackets after ≈: the same amount, converted by molar mass. Activity calls are given as the source filed them. Numbered stars: 1 amine (or outer) side, 2 acyl side, 3 side chain; on linkers, the order of the positions; unused ones are H or OH. Bridge positions count the residues as written; N and C are the ends. Square brackets hold non-standard residues; d marks the D form. Peptide text beside a SMILES is read from it. * marks the point of attachment. pTerphenylCO(4''-OnC5H11) = CCCCCOc1ccc(-c2ccc(-c3ccc(C(=O)*)cc3)cc2)cc1; Orn(4R-OH,5R-OH) = O=C([C@H](C[C@@H](O)[C@@H](O)N[*:3])N[*:1])[*:2]; hTyr(3S-OH,4S-OH) = N[C@H](C(=O)O)[C@H](O)[C@@H](O)c1ccc(O)cc1; Pro(3S-OH,4S-Me) = C[C@H]1CN[C@H](C(=O)O)[C@H]1O; Hyp = O=C(O)[C@@H]1C[C@@H](O)CN1

`C[C@@H]1[C@H](O)[C@@H](C)/C=C/C=C/C=C/C=C/C=C/C=C/C=C/[C@H](O[C@@H]2O[C@H](C)[C@@H](O)[C@H](N)[C@@H]2O)C[C@@H]2O[C@](O)(C[C@@H](O)C[C@@H](O)[C@H](O)CC[C@@H](O)C[C@@H](O)CC(=O)O[C@H]1C)C[C@H](O)[C@H]2C(=O)O` [AMPHOTERICIN B]: the figures for the log10CFU/g in the assay with Pichia kudriavzevii [1] and in the assay on Pichia kudriavzevii [5] were 5.95 and 4.96, respectively. For the same molecule, the outcome in the assay with Pichia kudriavzevii [2] was Active. In addition, the results for the Activity with Pichia kudriavzevii [3] and in the assay with Pichia kudriavzevii [4] were 1742 pg/mL and 2559 pg/mL, respectively.

As to `CCCCCOc1ccc(-c2ccc(-c3ccc(C(=O)N[C@H]4C[C@@H](O)[C@@H](O)NC(=O)[C@@H]5[C@@H](O)[C@@H](C)CN5C(=O)[C@H]([C@@H](C)O)NC(=O)[C@H]([C@H](O)[C@@H](O)c5ccc(O)cc5)NC(=O)[C@@H]5C[C@@H](O)CN5C(=O)[C@H]([C@@H](C)O)NC4=O)cc3)cc2)cc1` [ANIDULAFUNGIN] ({pTerphenylCO(4''-OnC5H11)}-[Orn(4R-OH,5R-OH)]T[Hyp][hTyr(3S-OH,4S-OH)]T[Pro(3S-OH,4S-Me)]; lactam 1-C), the outcome in the assay with Pichia kudriavzevii [6] and with Pichia kudriavzevii [9] was Active. Further, the Activity in the assay on Pichia kudriavzevii [7] came to 624 pg/mL; in the assay with Pichia kudriavzevii [8], 256 pg/mL; in the assay with Pichia kudriavzevii [11], 351 pg/mL; in the assay on Pichia kudriavzevii [15], 693 pg/mL. The molecule also registered an MIC with Pichia kudriavzevii [10] of 0.06 µg/mL (≈ 0.0526 µM). The log10CFU/g in the assay with Pichia kudriavzevii [12] was found to be 4.06; in the assay on Pichia kudriavzevii [13], 3.97; in the assay with Pichia kudriavzevii [16], 1.59; with Pichia kudriavzevii [17] it was 0.96. In the assay with Pichia kudriavzevii [14], this molecule yielded an MIC90 of 0.06 µg/mL (≈ 0.0526 µM).

`OC(Cn1cncn1)(Cn1cncn1)c1ccc(F)cc1F` [FLUCONAZOLE]: the MIC against Pichia kudriavzevii [10] was above 64 µg/mL. In addition, the log10CFU/g is 7.01 with Pichia kudriavzevii [18] and 4.77 in the assay with Pichia kudriavzevii [19]. Moreover, the result in the assay with Pichia kudriavzevii [20] was Active. Besides, the results for the Activity with Pichia kudriavzevii [21] and in the assay with Pichia kudriavzevii [22] were 1292 pg/mL and 2714 pg/mL, respectively.

What is called MIC is the smallest concentration in the dilution series that meets the test's criterion for growth inhibition. Low values mean a more susceptible organism, high ones a less susceptible organism. As a reminder, the MIC90 is an inhibitory concentration at the 90% level, which refers to growth in some studies and to a panel of isolates in others.

The record behind these values is ChEMBL document CHEMBL1629668, “Activity of anidulafungin in a murine model of Candida krusei infection: evaluation of mortality and disease burden by quantitative tissue cultures and measurement of serum (1,3)-beta-D-glucan levels” (2009).
